Assay results gathered from unrelated publications.
Action: inhibitor
CHEK2: Serine/threonine-protein kinase Chk2 (CHEK2, Homo sapiens, UniProt O96017)

CCN1CCN(Cc2ccc(NC(=O)c3ccc(C)c(Oc4ccnc5[nH]ccc45)c3)cc2C(F)(F)F)CC1  inhibition (CHEK2; target engagement in cells, chemoproteomics; A-375; 0.5 µM): -16.3%
CNc1cccc2cc(C(=O)Nc3ccc(C(=O)O)cc3)c(=O)[nH]c12  inhibition (CHEK2; enzyme activity; 10 µM): 15%
CCOc1cc(-c2nncn2C)ccc1Nc1ncc2cc(C)nc(NCC(C)(C)C)c2n1  inhibition (CHEK2; enzyme activity, FRET; 1 µM): < 15%
CNC(=O)c1cc(Oc2ccc(NC(=O)Nc3ccc(Cl)c(C(F)(F)F)c3)cc2)ccn1  inhibition (CHEK2; enzyme activity; 0.3 µM): -5%
COc1cc2ncnc(Nc3ccc(Oc4ccccc4)c(C)c3C)c2cc1OC  inhibition (CHEK2; enzyme activity; 1 µM): 36%
CNc1cc(Oc2cc(C(=O)Nc3cc(N4CCN(C)CC4)cc(C(F)(F)F)c3)ccc2C)ncn1  inhibition (CHEK2; target engagement in cells, chemoproteomics; Huh-7; 1 µM): -100%
Cc1ncc([N+](=O)[O-])n1C(=NO)c1ccccc1C(F)(F)F  inhibition (CHEK2; enzyme activity; 10 µM): 17.1%
COc1cc2ncnc(Nc3ccc(Oc4ccccc4)cc3C)c2cc1OC  inhibition (CHEK2; enzyme activity; 1 µM): 83%
CN(C)C1CCN(CC#Cc2nn(C3CCCC3)c3nc(NCc4ccccc4)ncc23)C1 (centres unmarked)  inhibition (CHEK2; enzyme activity, FRET; 10 µM): 17%
Cc1ccc(Nc2nccc(N(C)c3ccc4c(C)n(C)nc4c3)n2)cc1S(N)(=O)=O  inhibition (Serine/threonine-protein kinase Chk2 (CHEK2, Homo sapiens, UniProt O96017, I157T); enzyme activity; 10 µM): 30%
CSc1nc(C)c(-c2ccnc(Nc3ccc(N4CCOCC4)cc3)c2)[nH]1  inhibition (CHEK2; enzyme activity; 10 µM): -5.4%
CN1CC(Oc2cnc(C#N)cc2-c2ccn3nc(NC(=O)C4CC4)cc3c2)C1  inhibition (CHEK2; enzyme activity; 1 µM): 0%
CCCS(=O)(=O)Nc1ccc(F)c(C(=O)c2c[nH]c3ncc(-c4ccc(Cl)cc4)cc23)c1F  inhibition (CHEK2; enzyme activity; 1 µM): < 10%
CN(c1ncccc1CNc1nc(Nc2ccc3c(c2)CC(=O)N3)ncc1C(F)(F)F)S(C)(=O)=O  inhibition (CHEK2; enzyme activity; 1 µM): 33.1%
